Values after ≈ are worked out from the molar mass of the structure shown.

In assay [1] the test system is Moloney murine leukemia virus. The assay can be described thus: Antiretroviral activity in the XC-plaque assay using Moloney leukemia virus (MoLV) as a model for human immunodeficiency virus (HIV). The assay is classed as functional, organism-based.
For assay [2], the target named is T1, Adenosylhomocysteinase (Mus musculus, UniProt P50247). Put plainly: Activity determined in mouse liver S-adenosyl-L-homocysteine hydrolase and expressed as KI values.
Assay [3] has as its target T2, Adenosylhomocysteinase (Rattus norvegicus, UniProt P10760).
T2 sequence (P10760 whole entry): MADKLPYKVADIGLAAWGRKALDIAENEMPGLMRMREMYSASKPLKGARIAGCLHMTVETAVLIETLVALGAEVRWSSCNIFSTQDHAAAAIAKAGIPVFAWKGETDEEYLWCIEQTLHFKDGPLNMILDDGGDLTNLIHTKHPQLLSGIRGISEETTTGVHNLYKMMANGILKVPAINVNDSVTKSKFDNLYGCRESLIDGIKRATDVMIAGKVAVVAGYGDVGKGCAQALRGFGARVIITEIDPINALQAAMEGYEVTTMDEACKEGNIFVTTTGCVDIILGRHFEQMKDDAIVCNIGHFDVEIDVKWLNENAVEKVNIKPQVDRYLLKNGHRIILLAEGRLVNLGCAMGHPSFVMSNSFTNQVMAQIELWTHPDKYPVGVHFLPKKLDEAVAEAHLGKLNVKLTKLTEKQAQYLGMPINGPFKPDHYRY
The assay can be described thus: (§1) Activity determined in rat liver S-adenosyl-L-homocysteine hydrolase and expressed as KI values.

The target in assay [4] is T2, Adenosylhomocysteinase. Put plainly: Activity determined in rat liver S-adenosyl-L-homocysteine hydrolase and expressed as Kinactivator values.
Assay [5] has as its target Adenosylhomocysteinase (Mus musculus) (UniProt P50247).
The target in assay [6] is T3, Adenosylhomocysteinase (Rattus norvegicus) (UniProt P10760).
T3 sequence (whole entry): T2 sequence (P10760 whole entry)

Assay [7] concerns the target T1, Adenosylhomocysteinase. Put plainly: Activity determined in mouse liver S-adenosyl-L-homocysteine hydrolase and expressed as KI values; NA= not applicable. Summed up:
(§2)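 Partially purified mouse liver enzyme (38–55% ammonium sulfate fraction, stored at –70 °C), assayed in the synthetic direction. The mix held […] potassium phosphate, 2 mM 2-mercaptoethanol, 0.1 mM adenosine plus [³H]adenosine, 10 mM DL-homocysteine and 1.0 μM 2-deoxycoformycin, run 10–20 min at 37 °C. [³H]SAH was separated on Cellex-P and counted. Time-dependent inactivation constants came from the Kitz–Wilson method.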

Assay [8] has as its target T2, Adenosylhomocysteinase. The assay can be described thus: Activity determined in rat liver S-adenosyl-L-homocysteine hydrolase and expressed as KI values; NA= not applicable.
In assay [9] the target is T2, Adenosylhomocysteinase. Put plainly: Activity determined in rat liver S-adenosyl-L-homocysteine hydrolase and expressed as Kinactivator values; NA= not applicable.
In assay [10] the target is T2, Adenosylhomocysteinase. Put plainly: Activity determined in rat liver S-Adenosyl-homocysteine hydrolase and expressed as KI values; NA= not applicable.
Assay [11] deals with T2, Adenosylhomocysteinase. The assay can be described thus: Competitive inhibitory activity against rat liver S-Adenosyl-homocysteine hydrolase.
For assay [12], the target named is T1, Adenosylhomocysteinase. The assay can be described thus: Activity determined in mouse liver S-Adenosyl-homocysteine hydrolase and expressed as KI values; NA= not applicable.
In assay [13] the target is T1, Adenosylhomocysteinase. Put plainly: Activity determined in mouse liver S-Adenosyl-L-homocysteine (SAH) Hydrolase and expressed as KI values; NA= not applicable. Summed up:
as §2

The target of assay [14] is T2, Adenosylhomocysteinase. The assay can be described thus: Activity determined in rat liver S-Adenosyl-L-homocysteine (SAH) Hydrolase and expressed as KI values; NA= not applicable.
Assay [15] addresses T3, Adenosylhomocysteinase (Rattus norvegicus). The description is as §1.
Assay [16] concerns the target T2, Adenosylhomocysteinase. The assay can be described thus: Time-dependent inhibitory activity against rat liver S-adenosyl-L-homocysteine hydrolase.

Sequence of Adenosylhomocysteinase (Mus musculus) (P50247 2-432 limits assumed): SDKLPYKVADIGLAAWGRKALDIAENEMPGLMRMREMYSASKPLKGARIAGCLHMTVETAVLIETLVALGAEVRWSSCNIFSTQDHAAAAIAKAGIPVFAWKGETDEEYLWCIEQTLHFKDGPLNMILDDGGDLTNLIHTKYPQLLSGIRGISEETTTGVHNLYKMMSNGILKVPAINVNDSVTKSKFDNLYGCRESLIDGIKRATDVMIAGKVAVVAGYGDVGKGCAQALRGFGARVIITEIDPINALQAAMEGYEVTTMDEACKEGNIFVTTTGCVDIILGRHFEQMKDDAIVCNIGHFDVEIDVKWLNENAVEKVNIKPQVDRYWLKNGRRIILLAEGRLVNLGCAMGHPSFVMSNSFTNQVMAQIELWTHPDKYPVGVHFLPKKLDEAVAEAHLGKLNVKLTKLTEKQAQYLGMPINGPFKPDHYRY
T1 sequence (P50247 whole entry): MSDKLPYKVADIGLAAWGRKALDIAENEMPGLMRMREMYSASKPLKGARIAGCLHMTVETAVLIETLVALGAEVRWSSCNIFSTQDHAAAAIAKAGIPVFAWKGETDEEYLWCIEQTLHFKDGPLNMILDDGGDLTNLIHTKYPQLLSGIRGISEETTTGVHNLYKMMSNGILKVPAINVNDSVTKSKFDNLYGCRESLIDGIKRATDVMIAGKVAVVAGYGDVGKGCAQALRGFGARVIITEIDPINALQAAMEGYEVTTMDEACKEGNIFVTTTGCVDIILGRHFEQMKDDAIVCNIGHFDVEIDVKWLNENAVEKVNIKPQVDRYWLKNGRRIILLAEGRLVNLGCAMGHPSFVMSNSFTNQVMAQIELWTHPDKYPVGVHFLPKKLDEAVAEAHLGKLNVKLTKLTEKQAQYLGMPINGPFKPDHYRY

`Nc1ncnc2c1ncn2[C@@H]1O/C(=C/F)[C@@H](O)[C@H]1O` returned an IC50 in assay [1] of 0.25 µg/mL (≈ 0.936 µM). Besides, the Ki is 1.04 µM on Adenosylhomocysteinase [2], 2.4 µM on Adenosylhomocysteinase [3] and “Not Active” at Adenosylhomocysteinase [4]. Further, the K inact in assay [5] was 0.23 min⁻¹; in [6], 0.14 min⁻¹.

`Nc1ncnc2c1ncn2[C@H]1C[C@H](O)/C(=C/F)O1`: the concentration for half-maximal inhibition (IC50) in assay [1] stood at 10 µg/mL (≈ 39.8 µM). Further, the Ki entry at Adenosylhomocysteinase [7] is “Not Active”; at Adenosylhomocysteinase [8], “Not Active”; at Adenosylhomocysteinase [9], 150 µM.

For the molecule `Nc1ncnc2c1ncn2[C@@H]1O/C(=C\F)[C@@H](O)[C@H]1O`, in assay [1], the IC50 is 0.05 µg/mL (≈ 0.187 µM). The Ki on Adenosylhomocysteinase [2] was 0.55 µM; on Adenosylhomocysteinase [3], 6.5 µM; at Adenosylhomocysteinase [4], “Not Active”. Besides, the results for the K inact in [5] and in assay [6] were 0.28 min⁻¹ and 0.8 min⁻¹, respectively.

In assay [1], `Nc1ncnc2c1ncn2[C@@H]1O/C(=C(/F)Cl)[C@@H](O)[C@H]1O` showed an IC50 of 0.1 µg/mL (≈ 0.331 µM). Further, the results for the Ki entry on Adenosylhomocysteinase [10], at Adenosylhomocysteinase [11] and on Adenosylhomocysteinase [12] were “Not Active”, 1.5 µM and “Not Active”, respectively.

With `Nc1ncnc2c1ncn2[C@H]1C[C@H](O)/C(=C\F)O1`, the Ki entry on Adenosylhomocysteinase [13] and at Adenosylhomocysteinase [14] was “Not Active” each time.

`Nc1ncnc2c1ncn2[C@@H]1O/C(=C/F)[C@@H](O)[C@@H]1O` registered a half-maximal inhibitory concentration (IC50) in assay [1] of 4.4 µg/mL (≈ 16.5 µM). For the same molecule, the Ki entry is “Not Active” on Adenosylhomocysteinase [10], 3.2 µM at Adenosylhomocysteinase [11] and “Not Active” on Adenosylhomocysteinase [12].

`Nc1ncnc2c1ncn2[C@@H]1O[C@H](CO)[C@@H](O)[C@@H]1O` [VIDARABINE] displayed an IC50 in assay [1] of 1 µg/mL (≈ 3.74 µM). For the same molecule, the Ki at Adenosylhomocysteinase [2] turned out to be 30 µM.

For `Nc1ncnc2c1ncn2C1O[C@H](C(F)F)[C@@H](O)[C@H]1O` (stereo partly specified), the concentration for half-maximal inhibition (IC50) in [1] stood at 0.8 µg/mL (≈ 2.79 µM). Moreover, the Ki on Adenosylhomocysteinase [2] amounted to 10 µM; at Adenosylhomocysteinase [4] (read-out: Ki), 9.7 µM; on Adenosylhomocysteinase [16], 9.7 µM. For the same molecule, the K inact is 0.04 min⁻¹ in [15] and 0.6 min⁻¹ in assay [5].

In assay [1], `Nc1ncnc2c1ncn2[C@@H]1O/C(=C\Cl)[C@@H](O)[C@H]1O` displayed an IC50 of 3.3 µg/mL (≈ 11.6 µM). Moreover, the Ki result at Adenosylhomocysteinase [7] is “Not Active”; on Adenosylhomocysteinase [8], “Not Active”; at Adenosylhomocysteinase [9], 1.6 µM.

Take `Nc1ncnc2c1ncn2[C@@H]1O/C(=C\F)[C@@H](O)[C@@H]1O`: the IC50 in assay [1] stood at 1.2 µg/mL (≈ 4.49 µM). Also, the Ki result on Adenosylhomocysteinase [10] was “Not Active”; on Adenosylhomocysteinase [11] it was 11 µM; at Adenosylhomocysteinase [12], “Not Active”.

With `Nc1ncnc2c1ncn2[C@@H]1O/C(=C(\F)Cl)[C@@H](O)[C@H]1O`, in [1], half-maximal inhibition (IC50) required 1.3 µg/mL (≈ 4.31 µM). The Ki result at Adenosylhomocysteinase [7] is “Not Active”; at Adenosylhomocysteinase [8], “Not Active”; on Adenosylhomocysteinase [9] it was 3 µM.

Usually IC50 stands for the midpoint of a concentration-inhibition curve. A high value points to weaker potency in that assay.
